The record followed here is ChEMBL document CHEMBL1134393, “Synthesis and biological activity of analogues of the antidiabetic/antiobesity agent 3-guanidinopropionic acid: discovery of a novel aminoguanidinoacetic acid antidiabetic agent” (2001).

For one assay, the target named is Creatine kinase M-type (Oryctolagus cuniculus) (UniProt P00563). Description: In vitro kinase activity (phosphorylation) of creatine kinase was determined.
Sequence of Creatine kinase M-type (Oryctolagus cuniculus) (P00563 whole entry, looked up): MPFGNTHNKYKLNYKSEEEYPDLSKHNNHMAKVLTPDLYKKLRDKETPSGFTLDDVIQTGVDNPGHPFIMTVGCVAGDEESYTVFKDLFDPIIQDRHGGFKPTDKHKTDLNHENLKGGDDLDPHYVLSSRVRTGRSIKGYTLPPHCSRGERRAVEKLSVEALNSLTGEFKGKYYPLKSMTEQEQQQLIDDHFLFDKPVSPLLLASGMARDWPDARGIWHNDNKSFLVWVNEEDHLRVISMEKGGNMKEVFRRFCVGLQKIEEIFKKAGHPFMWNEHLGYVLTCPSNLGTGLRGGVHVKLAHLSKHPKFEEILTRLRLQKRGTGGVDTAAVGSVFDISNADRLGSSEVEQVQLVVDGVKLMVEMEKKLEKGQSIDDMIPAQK
In turn, `N=C(N)NCCC(=O)O` [OMPENACLID] gave an Activity of 5.

With `N=C(N)NNCC(=O)O`, the Activity turned out to be 0.5.

As for `CN(CC(=O)O)C(=N)N` [CREATINE], the Activity came out at 100.

A further assay has as its system A10. Put plainly: (§1) In vitro [14C]- creatine uptake (1 mM) was determined in rat A10 smooth muscle cells at a concentration of (1 mM). It is filed as functional. In a few lines: (§2)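 Rat A10 smooth muscle cells grown in DMEM with 10% FBS and used in log-phase growth. Cells washed, then incubated at 37 °C in Hanks buffer (pH 7.4, 10 mM Hepes, 20 mM glucose, 0.2% fatty-acid-free BSA) with [14C]creatine (1 mM) plus test compound (1 mM) for 30–120 min. Ice-cold washes, NaOH lysis, scintillation counting. Uptake normalised to medium specific activity and extract protein; reported as % inhibition.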
As usually defined, the Inhibition is how much of the control response was suppressed. Higher therefore signals a response far below the control. The compound `N=C(N)NCCC(=O)O` [OMPENACLID] displayed an Inhibition of 97%.

The next assay is filed under the species Rattus norvegicus. The assay is described as §1. Format: functional. In a few lines: as §2
In the case of `N=C(N)NNCC(=O)O`, the Inhibition is 36%.

The target in another assay is Sodium- and chloride-dependent creatine transporter 1 (Rattus norvegicus) (UniProt P28570). Description: In vitro [14C]- creatine uptake (1 mM) was determined in rat A10 smooth muscle cells at a concentration of (1 mM).
On to `CN(CC(=O)O)C(=N)N` [CREATINE], for which the Inhibition is reported as 92%.

Tested on in the next assay: not listed separately
Description: In vivo blood glucose was determined in obese, hyperglycemic, hyperinsulinemic, insulin-resistant […] after a dose of 500 mg/kg for 4 days. It is filed as functional, Mus musculus. In a few lines: (§3)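 KKAy mice (KK female × Ay male cross) allocated to treatment or control groups (n = 6) after pretest glucose. Compound given in food, equivalent to 500 mg/kg per day for 4 days. Nonfasting blood drawn from the retroorbital sinus; glucose measured by autoanalyzer. Result expressed as treated/control glucose ratio (T/C). Wilcoxon rank sum test applied when T/C < 0.80.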
In the case of `N=C(N)NCCC(=O)O` [OMPENACLID], the MISS T/C was determined as 0.52.

Tested on in another assay: not listed separately
Put plainly: In vivo blood glucose was determined in obese, hyperglycemic, hyperinsulinemic, insulin-resistant KKAy mice after a dose of 500 mg/kg for 4 days. It is filed as functional, Mus musculus. Put shortly: as §3
In the case of `O=C(O)CCn1cccn1`, the “MISS T/C” value was 1.11.

Consider `Cl.NC(=O)CCN=C(N)N`, for which the “MISS T/C” value was found to be 0.96.

Turning to `CN(C)C(=N)SCCC(=O)O.Cl`, the “MISS T/C” value is listed as 1.08.

As for `Cl.N=C(N)CSCC(=O)O`, the “MISS T/C” value amounted to 0.92.

In the case of `N=C(N)NCCC[C@H](N)C(=O)O` [ARGININE], the “MISS T/C” value turned out to be 1.02.

As for `N=C(N)c1ccc(CC(=O)O)[nH]1`, the “MISS T/C” value is 1.1.

Take `N=C(N)NCCS(=O)(=O)O`: the “MISS T/C” value was 0.91.

Turning to `O=C(O)CCn1ccnc1`, the “MISS T/C” value turned out to be 0.81.

`CCCCCC(CC(=O)O)N=C(N)N` (stereo unspecified): the “MISS T/C” value is on record as 0.88.

Turning to `N=C(N)N1CCCCC1CC(=O)O` (stereo unspecified), the “MISS T/C” value is 0.91.

Take `CSC(=N)NCCC(=O)O`: the “MISS T/C” value is 1.1.

As to `C/N=C(\N)SCCC(=O)O.Cl`, the MISS T/C is 0.59.

In the case of `N[C@@H](Cc1c[nH]cn1)C(=O)O` [HISTIDINE], the “MISS T/C” value was 0.8.

On to `O=C(O)CCNc1ccccn1`, for which the MISS T/C came out at 0.2.

In the case of `N/C(=N/CCC(=O)O)N[N+](=O)[O-]`, the “MISS T/C” value was found to be 0.84.

`CCCCCCN=C(N)NCCC(=O)O`: the “MISS T/C” value came to 0.85.

In the case of `N=C(N)NCCP(=O)(O)O`, the “MISS T/C” value was 0.81.

With `N=C(N)NC(CC(=O)O)c1ccccc1` (stereo unspecified), the “MISS T/C” value is given as 0.95.

Turning to `Nc1ncnc2c1cnn2CCC(=O)O`, the “MISS T/C” value was 1.27.

As for `N=C(N)NCC(Cc1ccccc1)C(=O)O` (stereo unspecified), the “MISS T/C” value worked out at 0.93.

In the case of `NC(=O)NCCC(=O)O`, the “MISS T/C” value is 1.06.

For `C/N=C(\NC)SCCC(=O)O.Cl`, the “MISS T/C” value is listed as 1.06.

On to `N=C(N)c1ccccc1NCCC(=O)O`, for which the “MISS T/C” value is given as 0.73.

Turning to `N=C(N)NCCc1nnn[nH]1`, the “MISS T/C” value amounted to 0.94.

As to `Cl.N=C(N)SCC(=O)O`, the “MISS T/C” value came out at 0.86.

With `N=C(N)N[C@H]1CCC[C@H]1C(=O)O`, the “MISS T/C” value came to 0.97.

As to `O=C(O)CCNc1[nH]cnc2ncnc1-2`, the “MISS T/C” value is recorded as 0.85.

`O=C(O)CCNc1nccs1`: the “MISS T/C” value is given as 0.99.

Take `CC(=N)NCCC(=O)O`: the “MISS T/C” value is reported as 0.77.

Compound `O=C(O)Cc1c[nH]cn1` [IMIDAZOLE ACETIC ACID] returned an MISS T/C of 0.68.

In the case of `O=C(O)CCNC1=NCCS1`, the “MISS T/C” value worked out at 0.85.

As to `N=C(N)NNCC(=O)O`, the MISS T/C was determined as 0.61.

As to `Nc1ccc[n+](CC(=O)O)c1.[Cl-]`, the “MISS T/C” value turned out to be 0.94.

Consider `O=C(O)CCNc1nc2ccccc2s1`, for which the “MISS T/C” value is reported as 0.87.

As to `Nc1ncnc2nn(CCC(=O)O)cc12`, the “MISS T/C” value is 1.08.

Turning to `Nc1cccc[n+]1CCC(=O)[O-]`, the “MISS T/C” value amounted to 1.07.

In the case of `N=C(N)NCC(O)C(=O)O` (stereo unspecified), the “MISS T/C” value was determined as 1.1.

For `N=C(N)N[C@H]1CCCC[C@H]1C(=O)O`, the “MISS T/C” value was 0.92.

Regarding `CCOC(=O)CCN=C(N)N.Cl`, the “MISS T/C” value worked out at 0.87.

Turning to `N=C(N)Nc1ccc(C(=O)O)cc1` [4-GUANIDINO-BENZOIC ACID], the “MISS T/C” value came to 0.8.

In the case of `N=C(N)N[C@H]1CCC[C@@H]1C(=O)O`, the “MISS T/C” value is reported as 0.9.

For the compound `CC(CN=C(N)N)C(=O)O` (stereo unspecified), the “MISS T/C” value came to 0.86.

For the compound `N=C(N)NCCCC(=O)O`, the “MISS T/C” value stood at 0.8.

For `CNC(CN=C(N)N)C(=O)O.Cl.Cl` (stereo unspecified), the “MISS T/C” value was 0.96.

`Cl.N=C(N)SCCCC(=O)O`: the “MISS T/C” value is recorded as 0.87.

In the case of `N#CN/C(N)=N\CCC(=O)O`, the “MISS T/C” value came to 0.92.

Take `N/C(S)=N/CCC(=O)O`: the “MISS T/C” value amounted to 0.99.

Take `Cl.NC(N)=NC[C@@H](N)C(=O)O`: the “MISS T/C” value is reported as 0.92.

For `O=C(O)CCNc1ncccn1`, the “MISS T/C” value came out at 1.01.

`N=C(N)NOCC(=O)O`: the “MISS T/C” value is 0.83.

Turning to `O=C(O)CCNc1nc2ccccc2[nH]1`, the “MISS T/C” value is given as 0.95.

As to `N=C(N)NCC(S)C(=O)O` (stereo unspecified), the “MISS T/C” value was 0.83.

On to `N=C(N)SCCC(=O)O`, for which the MISS T/C was found to be 0.53.

As to `CN(CCC(=O)O)C(=N)N`, the “MISS T/C” value is reported as 1.02.

Regarding `N=C(N)c1cccn1CCC(=O)O`, the “MISS T/C” value came out at 0.93.

Turning to `Cl.N=C(N)NC/C(=N/O)C(=O)O`, the “MISS T/C” value was 0.97.

`N=C(N)S/C=C\C(=O)O` [ZAPA] registered an MISS T/C of 0.68.

Consider `Cl.N=C(N)CCCC(=O)O`, for which the “MISS T/C” value is reported as 0.93.

As for `CCc1cc(O)nc(NCCC(=O)O)n1`, the “MISS T/C” value came to 0.96.

Regarding `C/N=C(\N)NCCC(=O)O`, the “MISS T/C” value is 1.02.

`COC(=O)NC(=N)NCCC(=O)O`: the “MISS T/C” value came to 0.88.

Turning to `Cl.N=C(N)S/C=C\C(=O)O`, the “MISS T/C” value came to 0.95.

`CC(=O)NC(=N)NCCC(=O)O`: the “MISS T/C” value is given as 0.88.

Regarding `N=C(N)NCCc1c[nH]c(S)n1`, the “MISS T/C” value was 0.8.

In turn, `N=C(N)NCC(=O)O` [GUANIDINO ACETATE] registered an MISS T/C of 0.62.

For `Cl.Cl.N/C(=N\CCC(=O)O)c1ccccc1N`, the “MISS T/C” value is given as 0.92.

Consider `CC(CC(=O)O)N=C(N)N` (stereo unspecified), for which the “MISS T/C” value came out at 0.77.

For the compound `Nc1cccc(CC(=O)O)n1`, the “MISS T/C” value was determined as 1.08.

As for `O=C(O)CCNC1=NCCN1`, the “MISS T/C” value is on record as 0.97.

For the compound `CCCCCC(CN=C(N)N)C(=O)O` (stereo unspecified), the “MISS T/C” value is listed as 0.79.

As for `N=C(N)N[C@H]1CCCC[C@@H]1C(=O)O`, the “MISS T/C” value was 0.93.

With `Cl.N=C(N)NCCC(=O)NO`, the “MISS T/C” value came out at 1.05.

For the compound `N=C(N)N1CCCC(C(=O)O)C1` (stereo unspecified), the “MISS T/C” value came to 1.

Turning to `NC(N)=NC[C@H](N)C(=O)O`, the MISS T/C came out at 0.35.
